ChEMBL document CHEMBL3817731, “Synthesis and investigation of novel benzimidazole derivatives as antifungal agents” (Bioorg Med Chem, 2016)
≈ marks a conversion by molar mass, not a printed value. Calls of active or inactive are those of the source. The rule behind the calls is not given here.

Key:
Candida albicans [1] = assay: Induction of ROS production in Candida albicans ATCC 10231 at 8 to 16 ug/ml after 1 hr by DCFH-DA probe based fluorescence microscopy; assay type: functional, organism-based
In short: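 C. albicans ATCC 10231 yeast cells exposed to drug at 8 and 16 µg/mL for 1 h at 35 °C, alongside untreated and AmB controls. Cells were then stained with DCFH-DA (20 µg/mL) for 30 min in the dark. Intracellular ROS was visualised by fluorescence microscopy.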

Nakaseomyces glabratus = assay: Antifungal activity against Candida glabrata ATCC 2001 after 48 hrs by CLSI M27-A3 method; assay type: functional; settings: CBS 138, 48 h
Candida albicans [2] = assay: Antifungal activity against Candida albicans ATCC MYA-2310 after 48 hrs by CLSI M27-A3 method; assay type: functional; settings: ATCC MYA-2310, 48 h
Candida albicans [3] = assay: Antifungal activity against Candida albicans ATCC MYA-1003 after 48 hrs by CLSI M27-A3 method; assay type: functional; settings: ATCC MYA-1003, 48 h
Candida albicans [4] = assay: Antifungal activity against Candida albicans ATCC 10231 after 48 hrs by CLSI M27-A3 method; assay type: functional; settings: ATCC 10231, 48 h
Aspergillus flavus = assay: Antifungal activity against Aspergillus flavus ATCC MYA-3631 after 48 hrs by CLSI M38-A2 method; assay type: functional; settings: ATCC MYA-3631, 48 h
Candida albicans [5] = assay: Antifungal activity against Candida albicans ATCC MYA-2876 after 48 hrs by CLSI M27-A3 method; assay type: functional; settings: ATCC MYA-2876, 48 h
Aspergillus terreus = assay: Antifungal activity against Aspergillus terreus ATCC MYA3633 after 48 hrs by CLSI M38-A2 method; assay type: functional; settings: ATCC MYA3633, 48 h
Candida albicans [6] = assay: Antifungal activity against Candida albicans ATCC MYA-1237 after 48 hrs by CLSI M27-A3 method; assay type: functional; settings: ATCC MYA-1237, 48 h
Pichia kudriavzevii = assay: Antifungal activity against Candida krusei ATCC 6258 after 48 hrs by CLSI M27-A3 method; assay type: functional; settings: ATCC 6258, 48 h
Aspergillus nidulans = assay: Antifungal activity against Aspergillus nidulans ATCC 38163 after 48 hrs by CLSI M38-A2 method; assay type: functional; settings: ATCC 38163, 48 h
Candida albicans [7] = assay: Antifungal activity against Candida albicans ATCC 64124 after 48 hrs by CLSI M27-A3 method; assay type: functional; settings: ATCC 64124, 48 h
Candida albicans [8] = assay: Antifungal activity against Candida albicans ATCC MYA-90819 after 48 hrs by CLSI M27-A3 method; assay type: functional; settings: ATCC MYA-90819, 48 h
Candida parapsilosis = assay: Antifungal activity against Candida parapsilosis ATCC 22019 after 48 hrs by CLSI M27-A3 method; assay type: functional; settings: Lodderomyces parapsilosis, ATCC 22019, 48 h
Candida albicans [9] = assay: Fungistatic activity against Candida albicans ATCC 64124 assessed as reduction in fungal population at MIC upto 24 hrs by time kill assay; assay type: functional, organism-based
[10] = Cytotoxicity against human BEAS2B cells assessed as reduction in cell survival after 24 hrs by resazurin assay; assay type: cell-based; settings: BEAS-2B
In short: (§1)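 Human A549 cells treated 24 h; BEAS 2B cells treated 6 h or 24 h. DMSO-treated cells served as negative control and Triton X-treated cells as positive control. Read-out was cell survival.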

Candida albicans [11] = assay: Induction of ROS production in Candida albicans ATCC 10231 at 1 to 2 times MIC after 1 hr by DCFH-DA probe based fluorescence microscopy; assay type: functional, organism-based
[12] = Cytotoxicity against human BEAS2B cells assessed as reduction in cell survival after 6 hrs by resazurin assay; assay type: cell-based; settings: beas-2b; in short: as §1
Candida albicans [13] = assay: Fungistatic activity against Candida albicans ATCC 64124 assessed as reduction in fungal population at MIC after 24 hrs by time kill assay
A549 = assay: Cytotoxicity against human A549 cells assessed as reduction in cell survival after 24 hrs by resazurin assay; assay type: cell-based; settings: A549, 24 h; in short: as §1
Candida albicans [14] = assay: Fungicidal activity against Candida albicans ATCC 64124 assessed as reduction in fungal population at 2 times MIC after 24 to 48 hrs by time kill assay; assay type: functional
Candida albicans [15] = assay: Fungicidal activity against Candida albicans ATCC 64124 assessed as reduction in fungal population at MIC after 9 hrs by time kill assay; assay type: functional

Compound	MIC (Nakaseomyces glabratus) [µg/mL]	MIC (Candida albicans [2]) [µg/mL]	MIC (Candida albicans [3]) [µg/mL]	MIC (Candida albicans [4]) [µg/mL]	MIC (Aspergillus flavus) [µg/mL]	MIC (Candida albicans [5]) [µg/mL]	MIC (Aspergillus terreus) [µg/mL]	MIC (Candida albicans [6]) [µg/mL]	MIC (Pichia kudriavzevii) [µg/mL]	MIC (Aspergillus nidulans) [µg/mL]	MIC (Candida albicans [7]) [µg/mL]	MIC (Candida albicans [8]) [µg/mL]	MIC (Candida parapsilosis) [µg/mL]	Activity (Candida albicans [11])	Activity (Candida albicans [14])	other results
CCCCCCCCCCCCN1CCN(c2ccc3nc(-c4ccc5nc(-c6ccc(O)cc6)[nH]c5c4)[nH]c3c2)CC1	> 31.2	> 31.2	> 31.2	> 31.2	> 31.2	> 31.2	> 31.2	> 31.2	> 31.2	> 31.2	> 31.2	> 31.2	> 31.2	–	–	Activity (Candida albicans [1]): inactive
CCOc1ccc(-c2nc3cc(-c4nc5cc(N6CCN(C)CC6)ccc5[nH]4)ccc3[nH]2)cc1	7.8 (≈ 17.2 µM)	7.8 (≈ 17.2 µM)	15.6 (≈ 34.5 µM)	7.8 (≈ 17.2 µM)	31.2 (≈ 68.9 µM)	7.8 (≈ 17.2 µM)	7.8 (≈ 17.2 µM)	7.8 (≈ 17.2 µM)	7.8 (≈ 17.2 µM)	3.9 (≈ 8.62 µM)	7.8 (≈ 17.2 µM)	7.8 (≈ 17.2 µM)	3.9 (≈ 8.62 µM)	Active	5 log10CFU	Activity (Candida albicans [9]): Active; IC50 [10]: 1.95 µg/mL (≈ 4.31 µM); Activity [12]: Non-toxic; Activity (Candida albicans [13]): 1 log10CFU; IC50 (A549): 0.98 µg/mL (≈ 2.17 µM)
C[C@@H]1[C@H](O)[C@@H](C)/C=C/C=C/C=C/C=C/C=C/C=C/C=C/[C@H](O[C@@H]2O[C@H](C)[C@@H](O)[C@H](N)[C@@H]2O)C[C@@H]2O[C@](O)(C[C@@H](O)C[C@@H](O)[C@H](O)CC[C@@H](O)C[C@@H](O)CC(=O)O[C@H]1C)C[C@H](O)[C@H]2C(=O)O [AMPHOTERICIN B]	1.95 (≈ 2.11 µM)	1.95 (≈ 2.11 µM)	3.9 (≈ 4.22 µM)	3.9 (≈ 4.22 µM)	–	1.95 (≈ 2.11 µM)	3.9 (≈ 4.22 µM)	3.9 (≈ 4.22 µM)	3.9 (≈ 4.22 µM)	–	3.9 (≈ 4.22 µM)	0.975 (≈ 1.06 µM)	1.95 (≈ 2.11 µM)	Active	Active	Activity (Candida albicans [15]): Active
